Test results published in ChEMBL document CHEMBL1125715, “Novel 5-HT3 antagonists. Indole oxadiazoles” (J Med Chem, 1991).

How the values were obtained:
[1] = target: T1, Serotonin 3 (5-HT3) receptor (Rattus norvegicus, UniProt P35563+Q9JJ16); assay: Compound was evaluated for the displacement of [3H]-Q-ICS 205-930 binding to 5-hydroxytryptamine 3 receptor in rat brain membranes; assay type: cell membranes
T1 sequence (P35563 whole entry): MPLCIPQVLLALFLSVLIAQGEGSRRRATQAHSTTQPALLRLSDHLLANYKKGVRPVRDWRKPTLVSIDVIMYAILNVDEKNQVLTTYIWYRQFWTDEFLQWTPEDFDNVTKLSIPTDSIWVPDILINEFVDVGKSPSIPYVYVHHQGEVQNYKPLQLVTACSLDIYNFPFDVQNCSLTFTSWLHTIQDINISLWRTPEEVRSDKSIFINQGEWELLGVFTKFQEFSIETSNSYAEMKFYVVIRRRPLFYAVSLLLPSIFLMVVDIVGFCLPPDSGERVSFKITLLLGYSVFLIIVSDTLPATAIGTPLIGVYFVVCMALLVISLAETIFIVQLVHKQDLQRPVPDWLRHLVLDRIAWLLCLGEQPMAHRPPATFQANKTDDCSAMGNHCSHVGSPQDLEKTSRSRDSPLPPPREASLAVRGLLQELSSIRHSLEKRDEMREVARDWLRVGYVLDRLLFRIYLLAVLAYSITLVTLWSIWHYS
T1 sequence (Q9JJ16 whole entry): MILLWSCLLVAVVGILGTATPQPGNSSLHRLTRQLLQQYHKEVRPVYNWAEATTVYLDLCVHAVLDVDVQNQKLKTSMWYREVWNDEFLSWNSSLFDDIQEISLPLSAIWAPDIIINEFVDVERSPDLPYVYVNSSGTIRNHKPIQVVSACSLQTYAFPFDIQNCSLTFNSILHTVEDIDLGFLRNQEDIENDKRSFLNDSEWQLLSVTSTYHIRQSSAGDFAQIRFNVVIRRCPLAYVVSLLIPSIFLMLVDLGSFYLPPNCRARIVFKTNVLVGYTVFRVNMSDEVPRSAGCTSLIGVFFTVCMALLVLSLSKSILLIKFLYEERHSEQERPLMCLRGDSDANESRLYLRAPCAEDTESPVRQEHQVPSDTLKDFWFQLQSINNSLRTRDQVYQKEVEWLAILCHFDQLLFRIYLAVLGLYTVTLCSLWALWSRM
Summary of the method: (§1)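 Rat cortical membranes from male Sprague-Dawley rats (250-300 g): sucrose homogenization, differential centrifugation, washed in 2.5 mM Hepes, made fresh on the day. About 400 µg protein incubated on ice (4 °C, 15 min) with 0.5-0.7 nM [3H]Q-ICS 205-930 in 10 mM Hepes pH 7.1 containing pargyline and ascorbate. Nonspecific binding defined with 10 µM MDL 72222.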

[2] = target: T1, Serotonin 3 (5-HT3) receptor; assay: Displacement of [3H]-Q-ICS 205-930 binding to 5-hydroxytryptamine 3 receptor recognition sites in rat brain membranes.; assay type: cell membranes; summary of the method: as §1
[3] = pKa value of the compound.; assay type: physicochemical
[4] = pKa value of the compound; assay type: physicochemical

| Compound | IC50 [2] | other results |
| --- | --- | --- |
| Cc1[nH]c2ccc(O)cc2c1CCN | – | IC50 [1]: 646 nM |
| Cn1cc(-c2noc(C34CCN(CC3)CC4)n2)c2ccccc21 | 4.27 nM | – |
| Oc1ccccc1-c1noc(C2CN3CCC2CC3)n1 (centres undefined) | 41.7 nM | – |
| CN1CCC(c2nc(-c3cn(C)c4ccccc34)no2)CC1 | 13.2 nM | – |
| Cn1cc(-c2noc(C3CC[N+](C)(C)CC3)n2)c2ccccc21 | 35.5 nM | – |
| Cc1ccc2c(c1)c(-c1noc(C3CN4CCC3CC4)n1)cn2C (centres undefined) | 331 nM | – |
| Cn1cc(-c2noc(CCN)n2)c2ccccc21 | 67.6 nM | – |
| c1ccc2[nH]c(-c3noc(C4CN5CCC4CC5)n3)cc2c1 (centres undefined) | 692 nM | – |
| Cn1cc(-c2noc(C3CCC[N+](C)(C)C3)n2)c2ccccc21 (centres undefined) | 34.7 nM | – |
| c1ccc2c(-c3noc(C4CN5CCC4CC5)n3)cccc2c1 (centres undefined) | 63.1 nM | – |
| CNCc1nc(-c2cn(C)c3ccccc23)no1 | 1000 nM | pKa [3]: 6.5 |
| CN(C)Cc1nc(-c2cn(C)c3ccccc23)no1 | 166 nM | pKa [3]: 5.6 |
| Cn1cc(-c2noc(C3CN4CCC3CC4)n2)c2cc(F)ccc21 (centres undefined) | 45.7 nM | – |
| Cn1cc(-c2noc(C3CN4CCC3CC4)n2)c2ccccc21 (centres undefined) | 1.38 nM | – |
| C=CCn1cc(-c2noc(C3CN4CCC3CC4)n2)c2ccccc21 (centres undefined) | 21.9 nM | – |
| CN(C)CCCc1nc(-c2cn(C)c3ccccc23)no1 | 191 nM | – |
| Cc1cccc2c(-c3noc(C4CN5CCC4CC5)n3)cn(C)c12 (centres undefined) | 95.5 nM | – |
| c1ccc2c(-c3noc(C4CN5CCC4CC5)n3)[nH]nc2c1 (centres undefined) | 17.8 nM | – |
| Cn1cc(-c2nc(C3CN4CCC3CC4)no2)c2ccccc21 (centres undefined) | 29.5 nM | – |
| CN1CCC=C(c2csc(-c3cn(C)c4ccccc34)n2)C1 | 5890 nM | – |
| Cn1c(-c2noc(C3CN4CCC3CC4)n2)cc2ccccc21 (centres undefined) | 676 nM | – |
| Cn1cc(-c2noc(C[N+](C)(C)C)n2)c2ccccc21 | 0.708 nM | – |
| Cn1cc(-c2noc(CN)n2)c2ccccc21 | 282 nM | pKa [3]: 6.4 |
| Cn1cc(-c2noc(C3=CCCNC3)n2)c2ccccc21 | 468 nM | pKa [3]: 7.9 |
| CN1C2CCC1CC(c1nc(-c3cn(C)c4ccccc34)no1)C2 (centres undefined) | 191 nM | – |
| Cn1cc(-c2noc(CCN3CCCCC3)n2)c2ccccc21 | 372 nM | – |

| Compound | IC50 [2] | other results |
| --- | --- | --- |
| Cn1cc(-c2noc(C3CC4CCN3CC4)n2)c2ccccc21 (centres undefined) | 129 nM | – |
| CN1CCCC(c2nc(-c3cn(C)c4ccccc34)no2)C1 (centres undefined) | 12.9 nM | – |
| c1ccc2ncc(-c3noc(C4CN5CCC4CC5)n3)cc2c1 (centres undefined) | 1510 nM | – |
| Oc1ccc(-c2noc(C3CN4CCC3CC4)n2)cc1 (centres undefined) | 148 nM | – |
| c1ccc2cc(-c3noc(C4CN5CCC4CC5)n3)ccc2c1 (centres undefined) | 1480 nM | – |
| Cn1cc(-c2noc(CC3CN4CCC3CC4)n2)c2ccccc21 (centres undefined) | 55 nM | – |
| c1ccc(-c2noc(C3CN4CCC3CC4)n2)cc1 (centres undefined) | 200 nM | – |
| CN1CC=C(c2nnc(-c3cn(C)c4ccccc34)o2)CC1 | 501 nM | – |
| CNCCc1nc(-c2cn(C)c3ccccc23)no1 | 85.1 nM | pKa [3]: 8.8 |
| COc1cccc(-c2noc(C3CN4CCC3CC4)n2)c1 (centres undefined) | 12.6 nM | – |
| c1cncc(-c2noc(C3CN4CCC3CC4)n2)c1 (centres undefined) | 2950 nM | – |
| c1ccc2c(-c3noc(C4CN5CCC4CC5)n3)c[nH]c2c1 (centres undefined) | 2.69 nM | – |
| COc1ccccc1-c1noc(C2CN3CCC2CC3)n1 (centres undefined) | 155 nM | – |
| COc1ccc(-c2noc(C3CN4CCC3CC4)n2)cc1 (centres undefined) | 1580 nM | – |
| CN(C)CCc1nc(-c2cn(C)c3ccccc23)no1 | 13.8 nM | pKa [3]: 7.7 |
| CN1CCC=C(c2nc(-c3cn(C)c4ccccc34)no2)C1 | 209 nM | pKa [4]: 7.2 |
| Oc1cccc(-c2noc(C3CN4CCC3CC4)n2)c1 (centres undefined) | 81.3 nM | – |
| Cn1cc(-c2noc(C3CC4CCC3NC4)n2)c2ccccc21 (stereo in doubt; 12s) | 89.1 nM | – |
| Cn1cc(-c2noc(C3CC4CCC3NC4)n2)c2ccccc21 (stereo in doubt; 12t) | 13.2 nM | – |
| Cn1cc(-c2noc(C3CN4CCC3C4)n2)c2ccccc21 (stereo in doubt; 12u) | 7.59 nM | – |
| Cn1cc(-c2noc(C3CN4CCC3C4)n2)c2ccccc21 (stereo in doubt; 12v) | 1.05 nM | – |
| CN1CC2CCC1C(c1nc(-c3cn(C)c4ccccc34)no1)C2 (stereo in doubt; 12y) | 224 nM | – |
| CN1CC2CCC1C(c1nc(-c3cn(C)c4ccccc34)no1)C2 (stereo in doubt; 12z) | 85.1 nM | – |
| Cn1cc(-c2nsc(C3CC4CCN3C4)n2)c2ccccc21 (stereo in doubt; 26) | 14.1 nM | – |
| Cn1cc(-c2nsc(C3CC4CCN3C4)n2)c2ccccc21 (stereo in doubt; 27) | 20.4 nM | – |
| CN1[C@@H]2CC[C@H]1C[C@@H](OC(=O)c1cc(Cl)cc(Cl)c1)C2 [BEMESETRON] | – | IC50 [1]: 21.9 nM |
